Assay results: ChEMBL document CHEMBL1153758, “Synthesis and anti-osteoporotic evaluation of certain 3-amino-2-hydroxypropoxyisoflavone derivatives” (Eur J Med Chem, 2009)
Active and inactive are the calls of the source. The calls are words filed in the database; no cut-off is given here.

Assays:
RAW264.7 [1] = experiment: Antiosteoporotic activity in mouse RAW264.7 cells assessed as inhibition of RANKL-stimulated osteoclastogenesis by TRAP assay; assay type: functional, cell-based; conditions: for EC50: read-out: ED50 (the source's name)
How it was run: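 RAW 264.7 cells were seeded at 10^3 cells per well with 100 ng/mL RANKL and cultured 5 days at 37 °C in 5% CO2, with fresh RANKL-containing medium added on day 3. TRAP activity was read as conversion of 4 mmol/L α-naphthyl phosphate to α-naphthol in the presence of 2 mol/L L-tartrate, by absorbance at 405 nm.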

[2] = Cytotoxicity against human ADSC at 10 uM after 3 days by MTT assay; conditions: 72 h
How it was run: (§1)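 Compounds came from 10 mM DMSO stocks, diluted fresh in medium to a final 10 µM (0.1% DMSO), with vehicle-matched DMSO controls. After treatment, MTT ([…] in PBS) was added for 4 h. Formazan was then dissolved in DMSO for 0.5 h and read at 570 nm, expressed as % of control.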

MC3T3-E1 = experiment: Osteogenic effect on mouse MC3T3-E1 cells assessed as extracellular matrix calcification at 10 uM after 12 days by using alizarin red S dye; assay type: functional, cell-based
How it was run: (§2)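 Cells were induced in osteo-induction medium (low-glucose DMEM, 10% FBS, 0.1 µM dexamethasone, 10 mM β-glycerophosphate, 100 µM L-ascorbic 2-phosphate) for 7–14 days. Compounds were added at a final 10 µM from 10 mM DMSO stocks (0.1% DMSO), with DMSO-matched controls.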

D1 = experiment: Osteogenic effect on mouse D1 cells assessed as extracellular matrix calcification at 10 uM after 7 days by using alizarin red S dye; assay type: functional, cell-based; how it was run: as §2
MADS = experiment: Osteogenic effect on human MADS cells assessed as extracellular matrix calcification at 10 uM after 13 days by using alizarin red S dye; assay type: functional, cell-based; how it was run: as §2
RAW264.7 [3] = experiment: Cytotoxicity against mouse RAW264.7 cells at 10 uM after 3 days by MTT assay; assay type: cell-based; conditions: raw264.7, 72 h; how it was run: as §1
[4] = Cytotoxicity against mouse D1 cells at 10 uM after 3 days by MTT assay; assay type: cell-based; conditions: d1, 72 h; how it was run: as §1
[5] = Selectivity ratio for osteogenic effect of 3-(4-(3-(cyclohexylamino)-2-hydroxypropoxy)phenyl)-7-methoxy-4H-chromen-4-one on MC3T3-E1 cells to osteogenic effect of ipriflavone on MC3T3-E1 cells; assay type: functional, Mus musculus
[6] = Selectivity ratio for osteogenic effect of 3-(3,4-dimethoxyphenyl)-7-(oxiran-2-ylmethoxy)-4H-chromen-4-one on MC3T3-E1 cells to osteogenic effect of ipriflavone on MC3T3-E1 cells; assay type: functional, Mus musculus
[7] = system: adipose-derived stem cells (Homo sapiens); experiment: Cytotoxicity against human adipose-derived stem cells assessed as decrease in cell viability; conditions: hADSC

## O=c1cc(-c2ccccc2)oc2cc(O)c(O)c(O)c12 [BAICALEIN]
RAW264.7 [1]
  IC50: 13 µM

## COc1ccc2c(=O)c(-c3ccc(OCC(O)CNC4CC4)cc3)coc2c1 (stereo not given)
RAW264.7 [1]
  IC50: 4.85 µM

## COc1ccc2c(=O)c(-c3ccc(OCC(O)CNC4CCCCC4)cc3)coc2c1 (stereo not given)
[2]
  Activity: Non-toxic
MC3T3-E1
  Activity: Active
D1
  Activity: Active
MADS
  Activity: Active
RAW264.7 [1]
  EC50: 2.28 µM
RAW264.7 [3]
  Activity: Non-toxic
[4]
  Activity: Non-toxic
[5]
  Selectivity ratio: 10

## COc1ccc2c(=O)c(-c3ccc(OCC4CO4)cc3)coc2c1 (stereo not given)
RAW264.7 [1]
  IC50: 6.39 µM

## O=C(c1ccc(OCCN2CCCCC2)cc1)c1c(-c2ccc(O)cc2)sc2cc(O)ccc12 [RALOXIFENE]
[2]
  Activity: Non-toxic
MADS
  Activity: Active

## CC(C)Oc1ccc2c(=O)c(-c3ccccc3)coc2c1 [IPRIFLAVONE]
[2]
  Activity: Non-toxic
MADS
  Activity: Active

## COc1ccc(-c2coc3cc(OCC4CO4)ccc3c2=O)cc1OC (stereo not given)
MC3T3-E1
  Activity: Active
D1
  Activity: Active
MADS
  Activity: Active
[6]
  Selectivity ratio: 10
RAW264.7 [1]
  IC50: 0.56 µM
  EC50: 0.56 µM
RAW264.7 [3]
  Activity: Non-toxic
[4]
  Activity: Non-toxic
[7]
  Activity: 60%

## COc1ccc(-c2coc3cc(OCC(O)CNC4CCCCC4)ccc3c2=O)cc1OC (stereo not given)
RAW264.7 [1]
  IC50: 4.17 µM
